Experimental data from different studies.
Effect on: cell growth or viability

O=S(=O)(NNc1nnc(Cl)c2ccccc12)c1ccc(F)cc1  viability (Vero; MTT; 250 µg/mL): 24.9%
COC(=O)c1[nH]c(C(=O)OC)c(-c2c[nH]c3ccc(Cl)cc23)c1-c1c[nH]c2ccc(Cl)cc12  CC50 (RAW264.7; resazurin; 72 h): > 10 µM
CCNc1nc(Nc2ccc(F)c(Cl)c2)c2ccccc2n1  viability (Vero; MTT; 500 µg/mL): 6.91%
O=C1CCN(C(=O)Nc2ccc(F)c(Cl)c2)CN1Cc1ccc(F)cc1F  CC50 (AML12HBV10; MTT; 48 h): > 50 µM
Cn1cnc2c1c(=O)n(CC(=O)Nc1c(Cl)cccc1Cl)c(=O)n2C  viability (Vero; MTT; 250 µg/mL): 70.7%
CC(=O)O[C@H]1C(=O)[C@@]2(C)[C@H]([C@H](OC(=O)c3ccccc3)[C@]3(O)C[C@H](OC(=O)[C@H](O)[C@@H](NC(=O)c4ccccc4)c4ccccc4)C(C)=C1C3(C)C)[C@]1(OC(C)=O)CO[C@@H]1C[C@@H]2O  IC50 (SMMC-7721; MTT; 48 h): 4.27 µM
COc1ccc2c(Cc3ccccc3F)c3[n+](cc2c1OC)CCc1cc2c(cc1-3)OCO2  IC50 (L929; CCK-8; 24 h): 19.9 µM
COc1ccc(S(=O)(=O)ON=C2C=C(C)C(=O)C(C)=C2)cc1  CC50 (MDA-MB-436): 2.85 µM
C=C1[C@@H]2[C@H]3OC(=O)C(=C)[C@@H]3CCC(=C)[C@@H]2C[C@@H]1OC(C)=O  CC50 (CHO-K1; MTT; 72 h): 6.9 µM
CC(C)=CCc1c(O)c(CC=C(C)C)c2occ(-c3ccc(O)cc3)c(=O)c2c1O  viability (RAW264.7; MTT; 100 µg/mL; 24 h): 91.4%
